S100A4 inh HTS: S100A4-myosin IIA interaction inhibition. P26447. S100A4/TAMRA-MyoIIA peptide fluorescence polarization. inhibition, % at 10.7 µM. 360,000 compounds, 0.14% hits. AID 652163;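 active = mean inhibition of at least 70% across replicates, with every replicate also reaching that level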
Target sequence (P26447 whole entry, looked up): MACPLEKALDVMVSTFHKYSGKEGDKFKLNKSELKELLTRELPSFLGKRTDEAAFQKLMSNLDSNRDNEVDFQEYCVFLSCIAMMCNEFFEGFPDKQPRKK
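Material: human S100A4 monomer with TAMRA-labelled myosin IIA peptide; buffer or medium: HEPES pH 7.2 with CaCl2, KCl, NaCl, DTT, Triton; compound dosing: one concentration per compound; schedule: 5 min incubation before reading; benchmarks: neutral control DMSO, positive control TFP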
PGC1a acetyl inh: lowers PGC1a acetylation signal in U2OS cells | AlphaScreen anti-acetyl-lysine; with virally co-expressed GCN5 acetyltransferase | inhibition, % at 15.6 µM | 350,000 compounds, 0.17% hits | AID 651687;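 active = every replicate shows inhibition of at least 40%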;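 also: 0% = neutral control wells and 100% = positive control wells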
Statin myotox sup: protects C2C12 myotubes from simvastatin toxicity; 330,000 compounds, 0.78% hits; rescue of ATP level, % at 7.49 µM; ATP luminescence, 48 h; scaled: DMSO 0, geranylgeraniol control 100; AID 602340;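 active = mean ATP rescue above about 67%, or every replicate alone reaching that limit, limit read from the data, passing the limit was not always enough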;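 also: myotubes were challenged with 10 µM simvastatin during compound exposure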
SIRT5 block: sirtuin-5 (human) deacylase inhibition; Q9NXA8; Purified SirT5, succinyl-peptide AMC, trypsin-coupled fluorescence; inhibition, % at 15 µM; 330,000 compounds, 1.1% hits; AID 652115; in the data active = inhibition above about 15%
Target sequence (Q9NXA8 whole entry, looked up): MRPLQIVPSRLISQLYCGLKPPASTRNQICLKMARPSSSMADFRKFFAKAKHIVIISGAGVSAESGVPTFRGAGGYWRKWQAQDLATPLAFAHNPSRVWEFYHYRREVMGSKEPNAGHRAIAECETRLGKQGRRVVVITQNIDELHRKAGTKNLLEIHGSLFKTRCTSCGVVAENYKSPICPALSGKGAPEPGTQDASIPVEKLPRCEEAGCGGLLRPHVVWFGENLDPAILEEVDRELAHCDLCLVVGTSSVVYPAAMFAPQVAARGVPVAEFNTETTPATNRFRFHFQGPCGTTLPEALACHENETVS
Cneo AK release: Cryptococcus neoformans lysis via adenylate kinase release; lysis activity, % at 15 µM; AID 651654; C. neoformans lysis, adenylate kinase release luminescence, 4 h; normalised: neutral wells 0, clomiphene wells 100; 360,000 compounds, 0.2% hits;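 active = mean lysis activity across replicates of at least 80%, whatever share of replicates individually reach that level; inactive = mean lysis activity below 80%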
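Test system: log-phase Cryptococcus neoformans yeast cells. Input: 5 × 10^6 yeast cells/mL. Medium: fresh YPD growth medium. Doses: single dose. Incubation: static 4 h at 37 °C with compound, 1 h detection. Measured by: luminescent adenylate kinase detection reagent. Read-out: signal increase indicating cell lysis. Benchmarks: Clomiphene.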
rRNA inh HTS: selective bacterial rRNA inhibition in E. coli | E. coli WT GFP vs humanized-ribosome RFP mutants, fluorescence, 24 h; hits give low values; DMSO median 0, no signal -100 | GFP signal change (wild-type ribosome), % (no concentration beside the values) | 350,000 compounds, 1.6% hits | AID 720706;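 active = significant combined selectivity score with lowered wild-type GFP, culture density cut under 30%, mutant RFP and density less affected; inactive = any of these conditions unmet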
The depositor's hits bear a star; ? = inconclusive; . = no result given; + = active, no number. In the library only some 3% were active in any assay of this set; here they are far more common.

SMILES	S100A4 inh HTS	PGC1a acetyl inh	Statin myotox sup	SIRT5 block	Cneo AK release	rRNA inh HTS
O=C(O)[C@H]1[C@H](CO)[C@H]2Cn3c(ccc(-c4ccncc4)c3=O)[C@@H]1N2C(=O)C1CCC1	13.4	.	0.9	-53.0	1.1	1.0
COc1ccc(-n2nnnc2C(CCSC)N2CCC3(CC2)C(=O)NCN3c2ccccc2)cc1 (stereo not drawn)	0.2	-15.8	-8.5	3.8	1.1	-21.1*
C[n+]1c2ccccc2nc2ccc(NCCO)cc21	192.4*	.	-3.4	0.8	1.7	-1.0
CN1CCN(c2ncnc3ccc(Br)cc23)CC1	.	35.3	0.8	.	-0.6	.
CC(C)n1nnnc1CN1CCN(C)CC1	.	0.3	99.1*	.	-0.3	.
Cc1ccc(-c2cc(-c3ccc(C)cc3)[n+](-c3ccc(C(=O)O)cc3)c(-c3ccc(C)cc3)c2)cc1	41.7	-3.3	-1.0	-0.5	5.2	4.3
C[C@H]1CCC[C@@H](O)CCC/C=C/c2cc(O)cc(O)c2C(=O)O1	.	.	?	.	-1.0	.
COc1ccc(C#Cc2ccc([C@H]3[C@H](CO)N4CCCCN(C(=O)Cc5ccncc5)C[C@@H]34)cc2)cc1	-9.7	0.6	.	3.9	0.0	-6.5
O=C(Cc1ccccc1)N1CCCCN2[C@@H](CO)[C@H](c3ccc(C#CC4(O)CCCC4)cc3)[C@@H]2C1	7.4	0.1	.	2.1	-0.5	-1.9
CCOC(=O)c1c(C)n(CCN2CCN(C)CC2)c2ccc(OC)cc12	.	2.3	-65.8	.	4.8	.
CNc1ccc2nc3ccccc3[n+](C)c2c1	+	.	-13.8	6.1	-3.2	-13.2
CN1C(=O)C(=Cc2ccccc2Oc2ccc(Cl)cc2)C(=O)N(C)C1=O	.	-14.2	.	.	.	.
COC(=O)[C@H]1[C@H](CO)[C@H]2Cn3c(ccc(-c4ccc(F)cc4)c3=O)[C@@H]1N2Cc1ccccc1	15.3	.	60.5	-1.3	1.5	-4.9
C/C=C/c1ccc(C2[C@@H]3CN(C(=O)C4CC4)C[C@H]2N3)cc1 (stereo partly drawn)	5.7	0.8	.	1.0	.	3.7
CCOC(=O)c1c(C)n(CC(O)CN2CCOCC2)c2cc(Br)c(OC)cc12 (stereo not drawn)	2.2	-45.6	.	-2.0	.	-42.5*
O=C(COC(=O)c1cccc(O)c1)Nc1ccc(Cl)cc1C(=O)c1ccccc1	-6.0	.	.	1.0	.	-23.4*
CCN(CC)C(=O)c1ccc(NC(=O)c2cccc(C(F)(F)F)c2)cc1	6.9	.	-0.4	2.8	-2.2	9.6
C=C1C(=O)O[C@@H]2C[C@@H](C)[C@@H]3C=CC(=O)[C@@]3(C)[C@@H](OC(=O)CC(=O)O[C@H]3[C@@H]4C(=C)C(=O)O[C@@H]4C[C@@H](C)[C@@H]4C=CC(=O)[C@]43C)[C@H]12	-21.6	.	-367.4	-1.0	-1.4	5.5
CC1CCC/C=C/C2CC(O)CC2C(O)/C=C/C(=O)O1 (stereo not drawn)	.	72.6*	-197.7	.	0.8	.
COc1ccc(-n2c(-c3ccccc3Br)nc3ccccc3c2=O)cc1	7.6	0.2	-8.0	35.0*	-5.3	-7.6
C=CCN1[C@@H]2CN(C(=O)NC(C)C)C[C@H]1C2c1ccccc1 (stereo partly drawn)	.	.	.	.	.	-0.8
O=C(Cc1cccnc1)N1CCCCN2[C@H](CO)[C@@H](c3ccc(/C=C/c4ccccc4)cc3)[C@@H]2C1	-1.2	-1.5	.	-6.3	-0.4	-57.6
N#Cc1ccc(-c2ccc([C@@H]3[C@H]4CN(C(=O)Cc5ccccc5)CCCCN4[C@H]3CO)cc2)cc1	-5.2	-1.4	-9.1	4.7	-7.1	-46.4
CC=Cc1ccc2n(c1=O)C[C@@H]1[C@@H](CO)[C@H](C(=O)O)[C@H]2N1S(=O)(=O)c1ccccc1C (mixture of isomers)	4.4	.	-2.4	-8.3	-4.5	-1.5
CC(C)(O)C(=O)Nc1ccc([N+](=O)[O-])c(C(F)(F)F)c1	-2.7	0.1	-3.0	.	-0.3	3.4
SMILES	S100A4 inh HTS	PGC1a acetyl inh	Statin myotox sup	SIRT5 block	Cneo AK release	rRNA inh HTS
COC(=O)C1=C(C(=O)OC)SC2(S1)C(C(=O)OC)=C(C(=O)OC)Sc1c2ssc1=O	-2.5	.	.	.	.	-23.2*
O=C(Cc1ccccn1)N1CC2(C1)[C@H](c1ccccc1)[C@@H](CO)N2Cc1ccccn1	22.4	-0.4	.	1.6	.	2.2
COC(=O)[C@H]1[C@H](CO)[C@H]2Cn3c(ccc(-c4ccccc4F)c3=O)[C@@H]1N2	-8.8	.	-29.8	-6.2	-2.7	2.4
CCn1nc(-c2ccccc2)nc2c(=O)n(C)c(=O)nc1-2	.	-4.2	-0.4	.	.	.
Cc1ccc(N2Cc3ccccc3C2=N)cc1[N+](=O)[O-]	7.8	-7.0	.	25.5*	.	7.7
Clc1cc(Cl)cc(NC2=NCCS2)c1	-4.8	4.7	.	-1.5	2.1	-25.5*
Cc1[nH]c2ccc(OCc3ccccc3)cc2c1CCN	-6.2	1.7	-95.1	-3.8	-0.3	9.2
CC(C)NC(=O)N1C[C@@H]2C(c3ccc(Br)cc3)[C@H](C1)N2CC1CC1 (stereo partly drawn)	.	.	.	.	.	0.2
CCN(CC)P(=O)(Oc1ccccc1)Oc1ccccc1	-9.7	-9.0	.	-5.8	5.5	-31.6*
COC(=O)[C@H]1[C@H](CO)[C@H]2Cn3c(ccc(-c4ccccc4)c3=O)[C@@H]1N2C(=O)c1ccccc1F	.	.	-15.1	-19.7	1.1	-1.8
CN1CCC(N(C)c2ncnc3ccc(Br)cc23)CC1	.	17.2	82.9*	.	2.9	.
CSCCC(NC(=O)CCC(=O)OC1CC[C@H]2[C@@H]3CC[C@H]4CC(=O)CC[C@]4(C)[C@H]3CC[C@]12C)C(=O)O (stereo partly drawn)	-0.5	6.7	4.3	-2.9	-2.4	-24.4*
COC(=O)[C@H]1[C@H](CO)[C@H]2Cn3c(ccc(C4=CCCC4)c3=O)[C@@H]1N2C(=O)C1CCCCC1	.	.	7.8	.	.	0.2
c1ccc(CNC2CN3CCC2CC3)cc1 (stereo not drawn)	-1.7	3.9	0.6	.	-0.2	13.8
CCOc1ccc(-n2c(CC)nc3ccccc3c2=O)cc1	27.6	0.0	130.8*	0.0	-0.3	1.2
O=c1c2ccccc2nc(/C=C/c2ccccc2F)n1-c1ccccc1O	3.0	.	17.4	-5.0	-3.1	-23.9*
O=C(O)[C@H]1[C@H](CO)[C@H]2Cn3c(ccc(-c4ccncc4)c3=O)[C@@H]1N2C(=O)C1CCCCC1	99.4*	.	-6.9	-54.1	-2.7	0.3
CC1=C2C[C@H]3[C@@H](CC=C4C[C@@H](O)CC[C@@]43C)[C@@H]2CC[C@]12O[C@@H]1C[C@H](C)CN[C@@H]1C2C (stereo partly drawn)	-2.5	-0.8	.	-0.7	-7.8	.
O=C1NCN(c2ccccc2)C12CCN(C(c1ccccc1)c1nnnn1Cc1ccccc1)CC2 (stereo not drawn)	-5.7	-27.3	-2.3	.	-31.7	-20.7*
COc1ccc(C(CC(C)=O)c2c(O)c3ccccc3oc2=O)cc1OC (stereo not drawn)	-1.9	.	.	-1.8	.	-3.1

Screening results from PubChem.
